We go through 25 compounds from ChEMBL document CHEMBL4152384, “Pyrtriazoles, a Novel Class of Store-Operated Calcium Entry Modulators: Discovery, Biological Profiling, and in Vivo Proof-of-Concept Efficacy in Acute Pancreatitis” (J Med Chem, 2018).

Data set [1] concerns the target T1, Stromal interaction molecule 1 & 2/Calcium release-activated calcium channel protein 1 (Mus musculus) (UniProt Q8BWG9+P70302+P83093). The data set can be described thus: Modulation of STIM1/STIM2/Orai1 in mouse BV2 cells assessed as induction of store-operated calcium entry by measuring residual activity at 10 uM preincubated for 30 mins followed by tBhQ-mediated Ca2+ depletion and Ca2+ re-addition to extracellular solution measured for 600 secs by Fluo-4 AM-based fluorometric assay relative to control. It counts as cell-based.

Data set [2] deals with T2, Short transient receptor potential channel 1 & 3/Stromal interaction molecule 1/Calcium release-activated calcium channel protein 1 (Homo sapiens) (UniProt Q96D31+Q13507+Q13586+P48995). Nature of the data set: Modulation of TRPC1/TRPC3/STIM1/Orai1 in HEK cells assessed as induction of store-operated calcium entry by measuring residual activity at 10 uM preincubated for 30 mins followed by tBhQ-mediated Ca2+ depletion and Ca2+ re-addition to extracellular solution measured for 600 secs by Fluo-4 AM-based fluorometric assay relative to control. It counts as cell-based.

The test system of data set [3] is Jurkat. The data set can be described thus: Induction of store-operated calcium entry in human Jurkat cells assessed as induction of store-operated calcium entry by measuring residual activity at 10 uM preincubated for 30 mins followed by tBhQ-mediated Ca2+ depletion and Ca2+ re-addition to extracellular solution measured for 600 secs by Fluo-4 AM-based fluorometric assay relative to control. Format: cell-based.

Data set [4] in a line: Cytotoxicity against HEK cells assessed as cell viability at 10 uM by MTT assay relative to control. It counts as cell-based. To be noted: human, read-out: Activity. The method, boiled down:
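Hek cells treated 24 h with compound at 10 μM; viability determined by MTT assay.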
A general note: Tetrazolium dyes change colour on reduction, which living cells bring about.

Data set [5] is described as follows: Metabolic stability in CD1 mouse plasma assessed as residual compound level at 50 uM after 30 mins by LC-UV analysis. Format: ADME, cell-free. Conditions: read-out: Stability. The method, boiled down: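 Compounds incubated in mouse plasma for 30 min; percentage of residual substrate determined.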
For data set [6], the target named is Transient receptor potential cation channel subfamily M member 8 (Homo sapiens) (UniProt Q7Z2W7). The data set can be described thus: Antagonist activity at TRPM8 (unknown origin) expressed in HEK cells assessed as inhibition of menthol -mediated calcium increase at 10 uM by fura-2-based assay. It counts as cell-based. The method, boiled down: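 TRPM8-overexpressing Hek cells; calcium rise evoked by menthol (100 μM), test compounds at 10 μM; peak amplitude read out; mean ± SEM of 600 cells from 30 plates on four separate experimental days.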

Data set [7] concerns voltage-gated calcium channel (Mus musculus). Nature of the data set: Antagonist activity at voltage-gated calcium channels in C57/BL6 mouse cerebellar granule cells assessed as inhibition of KCl-induced voltage dependent calcium entry at 10 uM by fura-2-based assay.
Data set [8] in a line: Metabolic stability in CD1 mouse liver S9 fraction assessed as residual compound level at 50 uM after 1 hr. Format: ADME, subcellular. Conditions: read-out: Stability. The method, boiled down:
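Hydrolytic stability measured in mouse liver S9 fraction; residual substrate quantified after 1 h incubation.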

The nature of data set [9]: Drug metabolism in CD1 mouse liver microsomes assessed as 1-(4-(4-(3-Carboxyphenyl)-1H-1,2,3-triazol-1-yl)phenyl)-5-(trifluoromethyl)-1H-pyrazole-4-carboxylic Acid metabolite formation at 50 uM after 60 mins by mass spectroscopic analysis. It counts as ADME, microsome.
Data set [10] is described as follows: Drug metabolism in CD1 mouse liver microsomes assessed as ester group hydrolysis at 50 uM after 60 mins in presence of NADPH/UDPGA. Format: ADME, microsome. Conditions: 1 h.
Data set [11] can be described thus: Drug metabolism in CD1 mouse liver microsomes assessed as ester group hydrolysis at 50 uM after 60 mins in absence of NADPH/UDPGA. To be noted: 1 h. Format: ADME, microsome.
Data set [12] deals with voltage-gated calcium channel (Mus musculus). Nature of the data set: Antagonist activity at voltage-gated calcium channels in C57/BL6 mouse cerebellar granule cells assessed as inhibition of KCl-induced voltage dependent calcium entry at 10 uM by fura-2-based assay. This is another data set of the same source.
In data set [13] the target is Transient receptor potential cation channel subfamily V member 1 (Homo sapiens) (UniProt Q8NER1). Nature of the data set: Antagonist activity at TRPV1 (unknown origin) expressed in HEK cells assessed as inhibition of capsaicin-induced calcium increase at 10 uM by fura-2-based assay. It counts as cell-based. The method in brief:
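TRPV1-overexpressing Hek cells; calcium rise evoked by capsaicin (100 nM), test compounds at 10 μM; peak amplitude read out; mean ± SEM of 600 cells from 30 plates on four separate experimental days.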

Data set [14] deals with Short transient receptor potential channel 1 & 3/Stromal interaction molecule 1/Calcium release-activated calcium channel protein 1 (Homo sapiens, UniProt P48995+Q13507+Q13586+Q96D31). The data set can be described thus: Modulation of TRPC1/TRPC3/STIM1/Orai1 in HEK cells assessed as induction of store-operated calcium entry by measuring residual activity preincubated for 30 mins followed by tBhQ-mediated Ca2+ depletion and Ca2+ re-addition to extracellular solution measured for 600 secs by Fluo-4 AM-based fluorometric assay relative to control. It counts as cell-based.

Data set [15] relates to Jurkat. Nature of the data set: Induction of store-operated calcium entry in human Jurkat cells assessed as induction of store-operated calcium entry by measuring residual activity at 100 uM preincubated for 30 mins followed by tBhQ-mediated Ca2+ depletion and Ca2+ re-addition to extracellular solution measured for 600 secs by Fluo-4 AM-based fluorometric assay relative to control. Format: cell-based.

Data set [16] is described as follows: Induction of store-operated calcium entry in human Jurkat cells assessed as induction of store-operated calcium entry by measuring residual activity preincubated for 30 mins followed by tBhQ-mediated Ca2+ depletion and Ca2+ re-addition to extracellular solution measured for 600 secs by Fluo-4 AM-based fluorometric assay relative to control. Format: cell-based.

Data set [17] addresses T2, Short transient receptor potential channel 1 & 3/Stromal interaction molecule 1/Calcium release-activated calcium channel protein 1 (Homo sapiens). The data set can be described thus: Modulation of TRPC1/TRPC3/STIM1/Orai1 in HEK cells assessed as induction of store-operated calcium entry by measuring residual activity at 100 uM preincubated for 30 mins followed by tBhQ-mediated Ca2+ depletion and Ca2+ re-addition to extracellular solution measured for 600 secs by Fluo-4 AM-based fluorometric assay relative to control. It counts as cell-based.

The target of data set [18] is T1, Stromal interaction molecule 1 & 2/Calcium release-activated calcium channel protein 1 (Mus musculus). Nature of the data set: Modulation of STIM1/STIM2/Orai1 in mouse BV2 cells assessed as induction of store-operated calcium entry by measuring residual activity at 100 uM preincubated for 30 mins followed by tBhQ-mediated Ca2+ depletion and Ca2+ re-addition to extracellular solution measured for 600 secs by Fluo-4 AM-based fluorometric assay relative to control. Format: cell-based.

pIC50: −log10 of the molar value. Activity calls are given as the source filed them. The rule behind the calls is not given here.

Chain of Transient receptor potential cation channel subfamily V member 1 (Homo sapiens) (Q8NER1 whole entry): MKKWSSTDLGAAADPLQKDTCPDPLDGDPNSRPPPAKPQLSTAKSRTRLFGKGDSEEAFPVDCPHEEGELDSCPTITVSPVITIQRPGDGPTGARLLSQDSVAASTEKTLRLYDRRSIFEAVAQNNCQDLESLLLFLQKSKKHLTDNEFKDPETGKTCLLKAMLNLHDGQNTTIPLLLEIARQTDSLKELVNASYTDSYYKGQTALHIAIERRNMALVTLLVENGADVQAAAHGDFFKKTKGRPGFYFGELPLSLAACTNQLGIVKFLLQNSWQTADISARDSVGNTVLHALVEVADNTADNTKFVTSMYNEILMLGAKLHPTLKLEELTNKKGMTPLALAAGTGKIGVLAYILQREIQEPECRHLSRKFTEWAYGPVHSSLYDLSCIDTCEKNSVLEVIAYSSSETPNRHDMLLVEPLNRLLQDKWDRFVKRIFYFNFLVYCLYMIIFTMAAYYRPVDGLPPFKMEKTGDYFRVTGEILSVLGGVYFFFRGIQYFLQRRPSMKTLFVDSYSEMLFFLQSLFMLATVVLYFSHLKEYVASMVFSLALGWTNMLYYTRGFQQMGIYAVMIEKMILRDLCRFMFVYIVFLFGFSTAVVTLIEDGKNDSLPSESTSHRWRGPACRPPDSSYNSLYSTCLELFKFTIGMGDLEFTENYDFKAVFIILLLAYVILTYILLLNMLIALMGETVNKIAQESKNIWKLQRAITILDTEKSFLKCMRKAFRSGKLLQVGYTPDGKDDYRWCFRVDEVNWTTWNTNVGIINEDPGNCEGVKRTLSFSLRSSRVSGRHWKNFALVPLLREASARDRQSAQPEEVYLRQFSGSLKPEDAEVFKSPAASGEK
T2 sequence (P48995 whole entry partner): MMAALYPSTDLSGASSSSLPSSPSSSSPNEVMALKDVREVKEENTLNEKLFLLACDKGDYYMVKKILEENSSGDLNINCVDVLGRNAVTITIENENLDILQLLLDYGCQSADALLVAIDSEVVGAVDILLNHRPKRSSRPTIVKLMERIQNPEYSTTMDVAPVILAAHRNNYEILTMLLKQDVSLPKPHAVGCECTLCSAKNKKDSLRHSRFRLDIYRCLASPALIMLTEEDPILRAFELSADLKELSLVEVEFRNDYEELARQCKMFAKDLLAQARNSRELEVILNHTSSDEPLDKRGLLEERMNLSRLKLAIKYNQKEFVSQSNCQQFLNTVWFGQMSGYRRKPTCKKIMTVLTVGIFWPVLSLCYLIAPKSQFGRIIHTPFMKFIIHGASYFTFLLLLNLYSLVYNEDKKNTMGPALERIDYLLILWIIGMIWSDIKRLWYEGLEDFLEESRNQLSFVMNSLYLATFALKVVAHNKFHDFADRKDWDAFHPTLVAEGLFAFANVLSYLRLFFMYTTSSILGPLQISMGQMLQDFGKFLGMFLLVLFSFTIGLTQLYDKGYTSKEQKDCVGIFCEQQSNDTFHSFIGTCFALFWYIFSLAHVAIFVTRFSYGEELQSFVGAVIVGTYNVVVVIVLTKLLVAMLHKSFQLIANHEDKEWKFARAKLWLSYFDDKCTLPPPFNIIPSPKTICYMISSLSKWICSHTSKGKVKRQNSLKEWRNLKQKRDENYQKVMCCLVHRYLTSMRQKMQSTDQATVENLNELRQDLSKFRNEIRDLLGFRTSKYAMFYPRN
T2 sequence (Q13507 whole entry partner): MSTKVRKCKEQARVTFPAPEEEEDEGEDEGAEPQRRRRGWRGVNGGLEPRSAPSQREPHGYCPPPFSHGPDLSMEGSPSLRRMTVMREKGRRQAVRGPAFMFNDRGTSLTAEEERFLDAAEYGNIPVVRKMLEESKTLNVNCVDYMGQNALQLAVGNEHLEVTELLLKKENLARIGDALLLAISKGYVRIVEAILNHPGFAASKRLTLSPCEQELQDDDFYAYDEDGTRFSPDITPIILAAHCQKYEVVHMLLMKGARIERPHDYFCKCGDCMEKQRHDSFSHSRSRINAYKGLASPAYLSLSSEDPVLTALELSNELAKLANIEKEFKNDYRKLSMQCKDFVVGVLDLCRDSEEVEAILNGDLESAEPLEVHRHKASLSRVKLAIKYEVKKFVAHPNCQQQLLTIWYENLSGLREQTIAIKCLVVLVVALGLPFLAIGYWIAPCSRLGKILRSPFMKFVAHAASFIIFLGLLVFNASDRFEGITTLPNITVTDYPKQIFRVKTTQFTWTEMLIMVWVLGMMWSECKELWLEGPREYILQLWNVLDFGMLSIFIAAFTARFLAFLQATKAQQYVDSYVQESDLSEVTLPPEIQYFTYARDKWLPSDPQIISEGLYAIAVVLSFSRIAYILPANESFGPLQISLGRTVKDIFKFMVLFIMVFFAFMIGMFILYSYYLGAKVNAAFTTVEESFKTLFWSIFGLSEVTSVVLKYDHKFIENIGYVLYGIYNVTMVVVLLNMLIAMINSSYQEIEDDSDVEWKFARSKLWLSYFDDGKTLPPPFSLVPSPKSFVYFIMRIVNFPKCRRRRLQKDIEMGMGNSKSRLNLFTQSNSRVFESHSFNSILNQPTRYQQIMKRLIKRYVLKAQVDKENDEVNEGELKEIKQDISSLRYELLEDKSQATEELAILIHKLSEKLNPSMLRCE
T2 sequence (Q13586 23-685 partner limits assumed): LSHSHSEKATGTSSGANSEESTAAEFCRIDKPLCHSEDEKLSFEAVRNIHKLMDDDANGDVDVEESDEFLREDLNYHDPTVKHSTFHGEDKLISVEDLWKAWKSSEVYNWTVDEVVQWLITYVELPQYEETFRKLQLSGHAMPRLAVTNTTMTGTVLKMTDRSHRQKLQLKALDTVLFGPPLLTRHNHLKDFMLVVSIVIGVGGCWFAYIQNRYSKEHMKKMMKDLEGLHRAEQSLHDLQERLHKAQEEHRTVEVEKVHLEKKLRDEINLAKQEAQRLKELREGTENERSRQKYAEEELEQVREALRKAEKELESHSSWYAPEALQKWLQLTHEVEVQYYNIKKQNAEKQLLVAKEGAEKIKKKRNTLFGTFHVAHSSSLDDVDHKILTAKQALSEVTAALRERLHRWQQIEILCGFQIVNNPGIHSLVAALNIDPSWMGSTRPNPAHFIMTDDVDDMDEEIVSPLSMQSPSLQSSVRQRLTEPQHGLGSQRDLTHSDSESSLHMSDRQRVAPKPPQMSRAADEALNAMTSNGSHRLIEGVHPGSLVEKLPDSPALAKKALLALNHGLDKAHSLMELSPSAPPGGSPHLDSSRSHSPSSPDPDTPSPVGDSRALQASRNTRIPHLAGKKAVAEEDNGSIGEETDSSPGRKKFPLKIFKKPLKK
T2 sequence (Q96D31 whole entry): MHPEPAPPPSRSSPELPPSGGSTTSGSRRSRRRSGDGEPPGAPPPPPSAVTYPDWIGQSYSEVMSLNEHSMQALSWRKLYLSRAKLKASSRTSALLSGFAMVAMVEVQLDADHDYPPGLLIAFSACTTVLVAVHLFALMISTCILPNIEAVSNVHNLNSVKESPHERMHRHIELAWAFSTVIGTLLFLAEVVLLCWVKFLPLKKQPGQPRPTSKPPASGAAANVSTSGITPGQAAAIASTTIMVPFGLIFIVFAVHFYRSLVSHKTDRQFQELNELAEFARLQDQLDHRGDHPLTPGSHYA
Chain of Transient receptor potential cation channel subfamily M member 8 (Homo sapiens) (Q7Z2W7 whole entry, looked up): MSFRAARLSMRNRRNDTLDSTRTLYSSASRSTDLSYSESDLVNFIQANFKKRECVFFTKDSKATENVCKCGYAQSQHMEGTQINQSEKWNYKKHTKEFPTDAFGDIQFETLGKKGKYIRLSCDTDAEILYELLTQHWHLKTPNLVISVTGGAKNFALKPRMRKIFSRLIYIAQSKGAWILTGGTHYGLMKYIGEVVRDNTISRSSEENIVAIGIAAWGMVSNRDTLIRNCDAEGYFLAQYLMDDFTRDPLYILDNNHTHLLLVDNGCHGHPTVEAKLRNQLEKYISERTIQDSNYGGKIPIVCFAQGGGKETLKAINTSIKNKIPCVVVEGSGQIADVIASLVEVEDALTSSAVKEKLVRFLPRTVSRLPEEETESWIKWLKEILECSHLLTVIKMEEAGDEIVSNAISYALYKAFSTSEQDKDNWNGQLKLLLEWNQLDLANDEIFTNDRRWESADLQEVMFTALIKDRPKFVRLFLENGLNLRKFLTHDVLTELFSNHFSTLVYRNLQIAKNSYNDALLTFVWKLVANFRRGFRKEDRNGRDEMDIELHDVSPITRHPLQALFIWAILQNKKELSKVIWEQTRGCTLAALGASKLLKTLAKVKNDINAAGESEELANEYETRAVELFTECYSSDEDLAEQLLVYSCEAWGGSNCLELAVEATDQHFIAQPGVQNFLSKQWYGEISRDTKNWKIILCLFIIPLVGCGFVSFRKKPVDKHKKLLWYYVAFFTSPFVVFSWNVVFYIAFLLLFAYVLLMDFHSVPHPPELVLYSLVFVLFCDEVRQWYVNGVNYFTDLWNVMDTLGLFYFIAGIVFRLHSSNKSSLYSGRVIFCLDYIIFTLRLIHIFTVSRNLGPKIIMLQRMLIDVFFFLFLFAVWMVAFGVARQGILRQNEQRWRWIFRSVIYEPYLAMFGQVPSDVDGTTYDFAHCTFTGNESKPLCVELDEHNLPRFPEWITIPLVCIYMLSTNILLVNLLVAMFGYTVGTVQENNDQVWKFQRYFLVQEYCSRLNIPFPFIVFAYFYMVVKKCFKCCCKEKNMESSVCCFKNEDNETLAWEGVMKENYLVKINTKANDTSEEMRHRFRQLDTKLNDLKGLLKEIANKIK

For `CCOC(=O)c1cnn(-c2ccc(-n3cc(-c4ccc(C(=O)O)cc4)nn3)cc2)c1C(F)(F)F`, the Activity was 59.9% in data set [1], 52.1% in data set [2] and 67.7% in [3].

As to `O=C(O)c1cccc(-c2cn(-c3ccc(-n4ncc(C(=O)OCc5ccccc5)c4C(F)(F)F)cc3)nn2)c1`, the Activity in [2] came out at 10.5%. Moreover, in [4], the viability at 10 µM worked out at 82.2%.

Turning to `O=C(O)c1cccc(-c2cn(-c3ccc(-n4nc(C(F)(F)F)cc4C(F)(F)F)cc3)nn2)c1`, the values for the Activity in data set [1], in data set [2] and in [3] were 61.3%, 53% and 61.7%, respectively.

For `CCOC(=O)c1cnn(-c2ccc(-n3cc(-c4cccc(C(=O)NO)c4)nn3)cc2)c1C(F)(F)F`, the Activity in [2] is 6.4%. The viability at 10 µM in data set [4] amounted to 67.5%.

For `CCOC(=O)c1cnn(-c2ccc(-n3cc(-c4ccc(O)c(OC)c4)nn3)cc2)c1C(F)(F)F`, the values for the Activity in data set [1], in [2] and in [3] were 65%, 43.2% and 21.6%, respectively.

For the compound `CCOC(=O)c1cnn(-c2ccc(C(=O)Nc3cccc(C(=O)O)c3)cc2)c1C(F)(F)F`, the Activity in [2] is over 90%.

As to `CCOC(=O)c1cnn(-c2ccc(-c3cn(CCCC(=O)O)nn3)cc2)c1C(F)(F)F`, the Activity in data set [1] is 69.9%; in [2] it was 95.5%; in data set [3] it was 80.9%.

Regarding `CCOC(=O)c1cnn(-c2ccc(-n3cc(-c4cccc(C(=O)NS(C)(=O)=O)c4)nn3)cc2)c1C(F)(F)F`, in data set [2], the Activity is over 90%.

Regarding `COC(=O)c1cnn(-c2ccc(-n3cc(-c4cccc(C(=O)O)c4)nn3)cc2)c1C(F)(F)F`, the Activity in [2] was determined as 7.9%. Also, in [4], the viability at 10 µM was found to be 69.2%. For the same compound, in [5], the remaining at 0.5 h, 50 µM was 6.5%.

Take `CCOC(=O)c1cnn(-c2ccc(-c3cn(-c4ccncc4F)nn3)cc2)c1C(F)(F)F`: the results for the Activity in [1], in data set [2] and in data set [3] were 62.3%, 81.4% and 67.1%, respectively.

As for `O=C(O)c1cccc(-c2cn(-c3ccc(-n4ncc(C(=O)OCc5ccncc5)c4C(F)(F)F)cc3)nn2)c1`, the Activity in data set [2] is over 90%.

With `CC(C)OC(=O)c1cnn(-c2ccc(-n3cc(-c4cccc(C(=O)O)c4)nn3)cc2)c1C(F)(F)F`, the inhibition result in data set [6], in [7], in [12] and in [13] was “inactive” throughout. The remaining at 1 h, 50 µM in data set [8] was found to be 81.3%. Moreover, the Activity in data set [2] is 3.5%. In addition, the figures for the Drug metabolism entry in [9], in [10] and in data set [11] were “Metabolite_Notdetected”, “Metabolite_Detected” and “Metabolite_Detected”, respectively. In addition, the viability at 10 µM in [4] is 87.2%. Moreover, the remaining at 0.5 h, 50 µM in data set [5] worked out at 87.7%. In [14], the pIC50 was 5.51.

On to `NC(=O)c1cnn(-c2ccc(-n3cc(-c4cccc(C(=O)O)c4)nn3)cc2)c1C(F)(F)F`, for which, in data set [2], the Activity is over 90%.

Take `CCOC(=O)c1cnn(-c2ccc(-c3cn(-c4ccc(C(=O)O)cc4)nn3)cc2)c1C(F)(F)F`: the Activity in data set [1] was 69.5%; in data set [2], 69.3%; in [3], 60.3%.

In the case of `CCOC(=O)c1cnn(-c2ccc(-n3cc(-c4cccc(C(=O)OC)c4)nn3)cc2)c1C(F)(F)F`, in [2], the Activity was over 90%.

Consider `O=C(O)c1cccc(-c2cn(-c3ccc(-n4ncc(C(=O)O)c4C(F)(F)F)cc3)nn2)c1`, for which, in data set [2], the Activity was over 90%.

`CCOC(=O)c1cnn(-c2ccc(-c3cn(-c4cccc(C(=O)O)c4)nn3)cc2)c1C(F)(F)F`: the results for the Activity in data set [1], in data set [2] and in data set [3] were 56.7%, 30% and 36.3%, respectively.

Turning to `O=C(O)c1cccc(-c2cn(-c3ccc(-n4ncc(CO)c4C(F)(F)F)cc3)nn2)c1`, the Activity in data set [2] was over 90%.

On to `CCOC(=O)c1cnn(-c2ccc(-n3cc(-c4cccc(S(N)(=O)=O)c4)nn3)cc2)c1C(F)(F)F`, for which the Activity in data set [2] stood at 83.6%.

Consider `CCOC(=O)c1cnn(-c2ccc(-n3cc(-c4cccc(N)c4)nn3)cc2)c1C(F)(F)F`, for which the Activity is 65.3% in [1], 81.7% in [2] and 89.3% in data set [3].

Consider `CCOC(=O)c1cnn(-c2ccc(-c3cn(-c4cccc(N)c4)nn3)cc2)c1C(F)(F)F`, for which the Activity came to 61.3% in data set [1], 73.2% in data set [2] and 85.4% in data set [3].

`CCOC(=O)c1cnn(-c2ccc(NC(=O)c3cccc(C(=O)O)c3)cc2)c1C(F)(F)F`: the Activity in data set [2] was found to be 63.5%. Further, the viability at 10 µM in data set [4] is 65.9%.

Regarding `O=C(Nc1ccc(-n2nc(C(F)(F)F)cc2C(F)(F)F)cc1)c1ccncc1F`, the inhibition result in data set [6] and in [13] was “Active” each time. For the same compound, in [2], the Activity turned out to be 10.3%. Also, the viability at 10 µM in [4] is 70.3%. Moreover, the pIC50 in data set [14] is 6.52.

Turning to `CCOC(=O)c1cnn(-c2ccc(NC(=O)C(Cl)=C(Cl)Cl)cc2)c1C(F)(F)F`, the inhibition entry in [6] and in data set [13] was “inactive” each time. The Activity in [1] was determined as 40.7%; in [2], 8.9%; in data set [3] it was 6.1%. Besides, in [4], the viability at 10 µM was 28.6%. Moreover, the remaining at 0.5 h, 50 µM in [5] worked out at 20.4%. For the same compound, the residual activity in data set [15], in data set [17] and in [18] was under 100% each time. In data set [16], the pIC50 is 6.52.

With `O=C(O)c1cccc(-c2cn(-c3ccc(-n4ncc(C(=O)OCCN5CCOCC5)c4C(F)(F)F)cc3)nn2)c1`, in data set [2], the Activity is over 90%.

The term pIC50 denotes −log10 of the IC50, conventionally taken in molar units.
